Reference: ChEMBL document CHEMBL3232876, “Novel R-(+)-limonene-based thiosemicarbazones and their antitumor activity against human tumor cell lines” (Eur J Med Chem, 2014)

Experiments:
PC-3 = experiment: Growth inhibition of human PC3 cells after 48 hrs by sulforhodamine B assay; type: functional; details: PC-3, 48 h
Method in brief: (§1)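 Tumour lines from NCI and Vero from the Rio de Janeiro Cell Bank, grown in RPMI 1640 with 5% fetal bovine serum, with penicillin:streptomycin added to experimental cultures. Each compound was tested at four 10-fold dilutions; sulforhodamine B staining at time zero and 48 h. Proliferation was calculated against T0 and drug-free controls, and GI50 came from sigmoidal regression of the concentration-response curves. Representative experiment in triplicate.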

K562 = experiment: Growth inhibition of human K562 cells after 48 hrs by sulforhodamine B assay; type: functional; details: K562, 48 h; method in brief: as §1
NCI-H460 = experiment: Growth inhibition of human NCI-H460 cells after 48 hrs by sulforhodamine B assay; type: functional; details: NCI-H460, 48 h; method in brief: as §1
MCF7 = experiment: Growth inhibition of human MCF7 cells after 48 hrs by sulforhodamine B assay; type: functional; details: MCF7, 48 h; method in brief: as §1
[1] = Growth inhibition of human UACC62 cells after 48 hrs by sulforhodamine B assay; type: functional; details: UACC-62, 48 h; method in brief: as §1
U-251 = experiment: Growth inhibition of human U251 cells after 48 hrs by sulforhodamine B assay; type: functional; details: U-251, 48 h; method in brief: as §1
[2] = Growth inhibition of human OVCAR3 cells after 48 hrs by sulforhodamine B assay; type: functional; details: OVCAR-3, 48 h; method in brief: as §1
786-0 = experiment: Growth inhibition of human 786-0 cells after 48 hrs by sulforhodamine B assay; type: functional; details: 786-0, 48 h; method in brief: as §1
[3] = Growth inhibition of human NCI-ADR-RES cells after 48 hrs by sulforhodamine B assay; type: functional; method in brief: as §1
Vero = experiment: (§2) Growth inhibition of African green monkey Vero cells after 48 hrs by sulforhodamine B assay; type: cell-based; details: chlorocebus sabaeus, vero, 48 h; method in brief: as §1
[4] = as §2; type: cell-based; details: chlorocebus sabaeus, Vero cells; method in brief: as §1
HT-29 = experiment: Growth inhibition of human HT-29 cells after 48 hrs by sulforhodamine B assay; type: functional; details: HT-29, 48 h; method in brief: as §1

Compound	GI50 (PC-3) [nM]	TGI (PC-3) [µM]	GI50 (K562) [µM]	TGI (K562) [µM]	GI50 (NCI-H460) [µM]	TGI (NCI-H460) [µM]	GI50 (MCF7) [µM]	TGI (MCF7) [µM]	GI50 [1] [µM]	TGI [1] [µM]	GI50 (U-251) [µM]	TGI (U-251) [µM]	GI50 [2] [µM]	TGI [2] [µM]	GI50 (786-0) [µM]	TGI (786-0) [µM]	GI50 [3] [µM]	TGI [3] [µM]	TGI (Vero) [µM]	GI50 at 48 h [4] [µM]	also measured
CC1=CC[C@H](C(C)(C)NC(=S)N/N=C/c2ccc[nH]2)CC1	2800	> 100	23.4	> 100	18	57.5	3.9	11.5	14.8	49.9	0.08	3.9	33.5	> 100	20.8	> 100	78	> 100	> 100	20.5	GI50 (HT-29): 27.5 µM; TGI (HT-29): > 100 µM
CC1=CC[C@H](C(C)(C)NC(=S)N/N=C/c2ccccc2Cl)CC1	50	0.7	5.6	66.2	64.5	81	11	98.3	19.3	98	80.6	> 100	15.1	83.6	85.5	> 100	75	> 100	> 100	74.6	GI50 (HT-29): 71.3 µM; TGI (HT-29): > 100 µM
CC1=CC[C@H](C(C)(C)NC(=S)N/N=C(\C)c2ccc([N+](=O)[O-])cc2)CC1	62600	> 100	83.4	> 100	50.8	83.7	8	77.5	7.2	46.8	7	29.3	7.7	29.3	21.7	> 100	9.9	> 100	> 100	67.1	GI50 (HT-29): 29.9 µM; TGI (HT-29): > 100 µM
CC1=CC[C@H](C(C)(C)NC(=S)N/N=C/c2ccc(F)cc2)CC1	< 40	< 0.9	> 100	> 100	> 100	> 100	> 100	> 100	> 100	> 100	> 100	> 100	> 100	> 100	> 100	> 100	> 100	> 100	> 100	> 100	GI50 (HT-29): > 100 µM; TGI (HT-29): > 100 µM
CC1=CC[C@H](C(C)(C)NC(=S)N/N=C/c2ccc(Cl)cc2)CC1	50	1.7	0.3	16.9	7.8	21.1	18.3	> 100	11.2	> 100	69.5	> 100	8.6	26.4	74.9	> 100	65.2	97.4	> 100	70	GI50 (HT-29): 13.6 µM; TGI (HT-29): 70.5 µM
COc1cc(/C=N/NC(=S)NC(C)(C)[C@H]2CC=C(C)CC2)ccc1O	300	8.3	1.9	85.2	> 100	> 100	14.8	63.9	14.7	42.3	11.7	32.6	53.5	> 100	12.9	35.4	23.9	> 100	91.8	19.7	GI50 (HT-29): < 0.04 µM; TGI (HT-29): < 0.7 µM
CC1=CC[C@H](C(C)(C)NC(=S)N/N=C/c2cccs2)CC1	17800	62.8	17.6	> 100	10.8	20.8	4.8	11.5	2.6	19	13.5	27.4	13.1	35.1	11.5	26.7	13.6	41	13.4	10.1	GI50 (HT-29): 17.8 µM; TGI (HT-29): 57.8 µM
CC1=CC[C@H](C(C)(C)NC(=S)N/N=C/c2ccc(O)cc2)CC1	600	53.8	> 100	> 100	> 100	> 100	> 100	> 100	> 100	> 100	> 100	> 100	> 100	> 100	> 100	> 100	82.1	> 100	> 100	> 100	GI50 (HT-29): > 100 µM; TGI (HT-29): > 100 µM
CC1=CC[C@H](C(C)(C)NC(=S)N/N=C/c2ccc(C)cc2)CC1	< 40	0.9	1.6	56.8	75.7	> 100	15.2	93.6	75.9	> 100	89.2	> 100	67.2	> 100	87.2	> 100	78.5	> 100	> 100	81.4	GI50 (HT-29): 20.2 µM; TGI (HT-29): 94.5 µM
CC1=CC[C@H](C(C)(C)NC(=S)N/N=C/c2cccc(Cl)c2)CC1	600	6.6	5.4	> 100	1.4	21.4	8	61	9	39.8	7.9	35.8	13.6	80.5	9.2	26.9	67.5	> 100	> 100	14.8	GI50 (HT-29): 7.9 µM; TGI (HT-29): 53 µM
